The values below come from PMC5161045 (Journal of Antimicrobial Chemotherapy, 2016).

As a reminder, the MIC is the least concentration at which growth counts as inhibited.

The subject of experiment [1] is S. aureus DA35920 (cycled with PR-39). Put plainly: MIC of antibiotics by Etest. The format is cell-based. The settings on record: Staphylococcus aureus. In outline: (§1)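 Strains were grown overnight with shaking at 37°C in Mueller–Hinton II broth and diluted to ∼10⁸ cfu/mL in the same broth. They were swabbed onto Mueller–Hinton II agar, an antibiotic Etest strip was applied, and plates were incubated at 37°C for 18–20 h. MIC is the lowest concentration with no visible growth, taken as the consensus of ≥2 independent determinations. Increases over WT were graded 2–5-fold or >5-fold, and EUCAST v5.0 breakpoints were used.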

Experiment [2] concerns S. aureus DA29680 (cycled with LL-37). Put plainly: MIC of antibiotics by Etest. It is filed as cell-based. The settings on record: Staphylococcus aureus. An outline of the steps:
as §1

Experiment [3] has as its system S. aureus DA36424 (cycled with LL-37 and WGH). Put plainly: MIC of antibiotics by Etest. The format is cell-based. The settings on record: Staphylococcus aureus. An outline of the steps:
as §1

Experiment [4] deals with S. aureus DA37296 (cycled with PR-39). Briefly: MIC of antibiotics by Etest. The note with it: Staphylococcus aureus. It is filed as cell-based. An outline of the steps: as §1
In experiment [5] the test system is S. aureus DA30557 (cycled with WGH). Briefly: MIC of antibiotics by Etest. The settings on record: Staphylococcus aureus. It is filed as cell-based, Staphylococcus aureus. In outline:
as §1

In experiment [6] the test system is S. aureus DA29677 (cycled with LL-37). Put plainly: MIC of antibiotics by Etest. The settings on record: Staphylococcus aureus. It is filed as cell-based. In outline:
as §1

The test system of experiment [7] is S. aureus DA30559 (cycled with WGH). Put plainly: MIC of antibiotics by Etest. The settings on record: Staphylococcus aureus. It is filed as cell-based. An outline of the steps:
as §1

The subject of experiment [8] is seven AMP-resistant S. aureus mutants. Briefly: MIC of antibiotics by Etest, summary over mutants. It is filed as cell-based, Staphylococcus aureus. The note with it: Mueller–Hinton medium; for number of AMP-resistant mutants with reduced/diminished susceptibility: of seven mutants. In outline:
as §1

Experiment [9] concerns S. aureus DA30560 (cycled with no peptide). Briefly: MIC of antibiotics by Etest. The format is cell-based. The settings on record: Staphylococcus aureus. In outline: as §1
For another experiment, the system named is S. aureus DA28823 (WT). Briefly: MIC of antibiotics by Etest. It is filed as cell-based. The settings on record: Staphylococcus aureus. An outline of the steps:
as §1

Turning to `C[C@H]1c2cccc(O)c2C(=O)C2=C(O)[C@]3(O)C(=O)C(C(N)=O)=C(O)[C@@H](N(C)C)[C@@H]3[C@@H](O)[C@@H]21` [DOX, doxycycline], the MIC in experiment [1] is 0.094 µg/mL; in [2] it was 0.094 µg/mL; in experiment [3] it was 0.25 µg/mL; in experiment [4], 0.125 µg/mL; in experiment [5] it was 0.094 µg/mL; in experiment [6] it was 0.125 µg/mL. The minimum inhibitory concentration (MIC) in experiment [7] is 0.125 µg/mL.
Consider `CC[C@H]1OC(=O)[C@H](C)[C@@H](O[C@H]2C[C@@](C)(OC)[C@@H](O)[C@H](C)O2)[C@H](C)[C@@H](O[C@@H]2O[C@H](C)C[C@H](N(C)C)[C@H]2O)[C@](C)(O)C[C@@H](C)C(=O)[C@H](C)[C@@H](O)[C@]1(C)O` [ERY, erythromycin], for which the MIC in experiment [1] came to 0.38 µg/mL; in experiment [2] it was 0.19 µg/mL; in [3] it was 0.25 µg/mL; in experiment [4], 0.38 µg/mL; in experiment [5], 0.125 µg/mL; in experiment [9], 0.19 µg/mL. Moreover, the MIC in experiment [6] turned out to be 0.19 µg/mL; in experiment [7], 0.125 µg/mL; in the experiment on S. aureus DA28823 (WT), 0.19 µg/mL. In addition, in [8], the “number of AMP-resistant mutants with reduced/diminished susceptibility” value is “two of seven”.
Regarding `CCC[C@@H]1C[C@@H](C(=O)N[C@@H]([C@H]2O[C@H](SC)[C@H](O)[C@@H](O)[C@H]2O)[C@H](C)Cl)N(C)C1` [CLI, clindamycin], the MIC in [1] was determined as 0.094 µg/mL; in experiment [2], 0.094 µg/mL; in experiment [3], 0.125 µg/mL; in experiment [4], 0.125 µg/mL; in [5], 0.064 µg/mL; in experiment [9] it was 0.094 µg/mL. Also, the results for the MIC (in experiment [6]; in experiment [7]; in the experiment on S. aureus DA28823 (WT)) were 0.047 µg/mL, 0.064 µg/mL and 0.094 µg/mL, respectively.
In the case of `O=C(N[C@H](CO)[C@H](O)c1ccc([N+](=O)[O-])cc1)C(Cl)Cl` [CHL, chloramphenicol], the MIC was found to be 3 µg/mL in experiment [1]; 4 µg/mL in [2]; 4 µg/mL in experiment [3]; 6 µg/mL in [4]; 4 µg/mL in experiment [5]; 4 µg/mL in experiment [9]. Also, the MIC in experiment [6] was determined as 6 µg/mL; in experiment [7] it was 4 µg/mL; with S. aureus DA28823 (WT), 4 µg/mL.
With `CC(=O)NC[C@H]1CN(c2ccc(N3CCOCC3)c(F)c2)C(=O)O1` [LZD, linezolid], the MIC worked out at 1 µg/mL in [1]; 1.5 µg/mL in experiment [2]; 2 µg/mL in experiment [3]; 2 µg/mL in experiment [4]; 2 µg/mL in experiment [5]; 2 µg/mL in experiment [9]. Besides, the MIC stood at 1.5 µg/mL in experiment [6], 1 µg/mL in experiment [7] and 2 µg/mL in the experiment with S. aureus DA28823 (WT).
Regarding `CCO/N=C(\C(=O)N[C@@H]1C(=O)N2C(C(=O)[O-])=C(Sc3nc(-c4cc[n+](C)cc4)cs3)CS[C@H]12)c1nsc(N)n1` [CFT, ceftaroline], the MIC in experiment [1] was 0.19 µg/mL; in experiment [2], 0.25 µg/mL; in [3], 0.38 µg/mL; in [4] it was 0.25 µg/mL; in [5], 0.38 µg/mL; in experiment [9], 0.25 µg/mL. The MIC in experiment [6] turned out to be 0.19 µg/mL; in experiment [7], 0.38 µg/mL; with S. aureus DA28823 (WT), 0.25 µg/mL.
Regarding teicoplanin [TEC], the “susceptibility of all seven AMP-resistant mutants relative to WT (in words)” value in experiment [8] is recorded as “diminished susceptibility”.
For `CO[C@H]1/C=C/O[C@@]2(C)Oc3c(C)c(O)c4c(O)c(c(/C=N/N5CCN(C)CC5)c(O)c4c3C2=O)NC(=O)/C(C)=C\C=C\[C@H](C)[C@H](O)[C@@H](C)[C@@H](O)[C@@H](C)[C@H](OC(C)=O)[C@@H]1C` [RIF, rifampicin], the MIC came out at 0.016 µg/mL in [1]; 0.012 µg/mL in [2]; 0.012 µg/mL in experiment [3]; 0.008 µg/mL in experiment [4]; 0.012 µg/mL in experiment [5]; 0.012 µg/mL in [9]. Also, the minimal inhibitory concentration (MIC) came to 0.008 µg/mL in experiment [6], 0.016 µg/mL in [7] and 0.012 µg/mL in the experiment on S. aureus DA28823 (WT).
Regarding polymyxin B [PMB], in [8], the “number of AMP-resistant mutants with reduced/diminished susceptibility” value was “three of seven”.
